Assay results as given in the EternaBench riboswitch data.

Assays:
[1] = tested on: MS2 coat protein; experiment: apparent Kd, MS2 coat protein; higher = weaker binding; RNA-MaP array; tryptophan 2.4 mM where present
In short: (§1)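 Two titrations, one without ligand and one with constant ligand, were run with SNAP-549-labelled MS2 coat protein from 0.7 or 1.5 nM, doubling to 3 µM. The targets were designs transcribed by stalled E. coli RNA polymerase on Illumina sequencing-chip clusters, in 100 mM Tris-HCl pH 7.5, 80 mM KCl, 4 mM MgCl2, BSA, DTT, yeast tRNA and Tween-20. The apparent Kd is the median of filtered per-cluster binding-curve fits, with green signal normalised to red-channel RNA signal and control-cluster median Fmax.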

[2] = tested on: MS2 coat protein; experiment: apparent Kd, MS2 coat protein; higher = weaker binding; RNA-MaP array; theophylline 2 mM where present; conditions: designed as: ON switch for theophylline
In short: as §1

[3] = designed as: OFF switch for tryptophan, no ligand
[4] = ligand present: tryptophan, designed as: OFF switch for tryptophan
[5] = designed as: ON switch for tryptophan, no ligand
[6] = ligand present: tryptophan, designed as: ON switch for tryptophan

Sequence	apparent Kd [1, 3] [nM]	apparent Kd [1, 4] [nM]	apparent Kd [1, 5] [nM]	apparent Kd [1, 6] [nM]	also measured
AUAUAUACAUGAGGAUCACCCAUGUUAUUACGAGGACCGGUACGGCCGCCACUCGAUAGAGUAGAAGUAAAUUGUAAUUCAUGUU	12.4	12.6			
AUAAUAAUCCUCAUGUAAGGUCCUCGAUAACGAGGACCGGUACGGCCGCCACUCGAACAUGAGGAUCACCCAUGUACGAGGACCA			42.5	32.6	
UAUAUAUAUCACUAACUGUUGUGGACGUCUCGAGGACCGGUACGGCCGCCACUCGGGCGGCCUCACAUGAGGAUCACCCAUGUCC	125	110			
GCGACCCUGAGAUCCUACGUAACGUGAACACGAGGACCGGUACGGCCGCCACUCGAGAGAACAUGAGGAUCACCCAUGUCUGAGC	32.9	88.5			
GACGAUAUGAUACGUCAGCAAUCCUCGAAACGAGGACCGGUACGGCCGCCACUCGAGUGAUACACAUGAGGAUCACCCAUGUACC	39.3	53.2			
GCAUCCUAGUCGGCCGCCACUGGUAUCAACACCUUCACCCGUGUGCACAUGAGGAUCACCCAUGUUAGGACCGGGACUAGGAUGC			8.4	8.5	
ACAUGAGGAUCACCCAUGUGCAUCACCCGACGAGGACCGGUACGGCCGCCACUCGGGUAUAUAUUUGCAUCGGGUGAUUUUACGU			19.6	14.9	
AGUAAUAAUAUAAAUAAUAUUAGGUCAUGGCGAGGACCGGUACGGCCGCCACUCGGUUACAUGAGGAUCACCCAUGUCCCGCUUA	30.5	34.6			
UUCUUUAAGUCGGCCGCCACUGAAACAUGAGGAUCACCCAUGUAUAUUUGUGUAAAGGUGGAUUACAGGACCGGGACUAUAGUAA	12	12			
GCAUCCUAGUCGGCCGCCACUGCAAUUGUAAUACUGCUACAUGAACAUGAGGAUCACCCAUGUAGCAGGACCGGGACUAGGAUGC			164	27	
AAUGUCGGAUCGGCCGCCACUGGUUGGCCCUGUGUACAUGAGGAUCACCCAUGUCCAUCCCAAACCAGGACCGGGAUCUUUAUGU			36.1	13	
ACAUGAGGAUCACCCAUGUGUGUAAGUCCUCGAGGACCGGUACGGCCGCCACUCGAACGAGUGUAACAUACUUGUUACAAGUAUG			24	24.4	
GUGUGGAGCUCGGCCGCCACUCAAACAUGAGGAUCACCCAUGUAAAACAUGAGGAUCACCCAUGUGAGGACCGGGAGAAACACGA	338	404			
ACAUGAGGAUCACCCAUGUUUGAUGUUCCUCGAGGACCGGUACGGCCGCCACUCGAACGAGUGGCGCGCGAGCGCGCGCUCGCGC			12.2	12.7	
AAUGAGUGGUGGUCAAGUGAUCCUCAUGAACGAGGACCGGUACGGCCGCCACUCGAUAACAUGAGGAUCACCCAUGUAAUAAUAA	16.5	14.8			
UACUUGCUGACGGCCGCCACUAGAACAUGAGGAUCACCCAUGUAUGGCGGCCGUCAUGGGUGGACUAGGACCGGGUCAGCAAGAU	9.84	13.6			
AGUUCCAGGUCGGCCGCCACUGGCAUGGCCGGUCCUCGGACUUACAUGAGGAUCACCCAUGUGAACAGGACCGGGACCGCAUGGG	38.3	48.2			
AGCACGGUGAUGGUAGCCGGACGCUAGGUACGAGGACCGGUACGGCCGCCACUCGAAGUCCUACGACAUGAGGAUCACCCAUGUA			53.5	40.5	
AUCAUAAUAGACUCGUUUGAUUAUAUGGAACGAGGACCGGUACGGCCGCCACUCGUGAUUUACAUGAGGAUCACCCAUGUUAGCA	15.7	13.9			

Sequence	apparent Kd [1, 3] [nM]	apparent Kd [1, 4] [nM]	apparent Kd [1, 5] [nM]	apparent Kd [1, 6] [nM]	also measured
UCGCCCGGGUCGGCCGCCACUGCGGUGAUGUGACAUGAGGAUCACCCAUGUUGUCAUGUGGCACAUAGGACCGGGACCCGGGCGA	30.5	29.9			
GGAUAGGACACGGCCGCCACUGCGGCUAGAUACUAGCACAUUUCCUCACAUGAGGAUCACCCAUGUAGGACCGGGUGUCCUAUCG	95.7	132			
GUCCAAAGGUCGGCCGCCACUGUAGGAUGUGUUCUUUCACAUGAGGAUCACCCAUGUUGUUAUUAUAGGACCGGGAUUGUAGGAC	20.5	18.5			
UCGGGCAGAGCGGCCGCCACUGUAUGGCGUGCGGAUGACGGAACAUGAGGAUCACCCAUGUUGUUUAGGACCGGGCUUGCCGCGA	11.2	13.2			
UAAUCAGUGCCGGUUCUCGGAUCCUCAUGUCGAGGACCGGUACGGCCGCCACUCGAAACAUGAGGAUCACCCAUGUAAUAAUAAU	89.6	65.8			
UACUUGCUGACGGCCGCCACUAGAACAUGAGGAUCACCCAUGUAGGUCCUAGAUUCCUCAUGAACUAGGACCGGGUCAGCAAGAU	52.6	12.4			
UGUCAUGGAAACAUGACAGGUUCUACCGGUCGAGGACCGGUACGGCCGCCACUCGAUUGGUGGCACAUGAGGAUCACCCAUGUUA			25.2	25.2	
CUUGACAUGAGGAUCACCCAUGUUGGUAAACGAGGACCGGUACGGCCGCCACUCGGUUACGUGUAGUACCGGUAAGAUCCAGGGU			29.3	27.1	
GUUAUAUACUCGGCCGCCACUGAGAGAGUCAUGUAAACAUGAGGAUCACCCAUGUAAUAUAUAUACAGGACCGGGAGUAUGGUAA	14.3	13.5			
AAUGGCCGUACCGGAAGGGUGAUCCUCAAACGAGGACCGGUACGGCCGCCACUCGAUAACAUGAGGAUCACCCAUGUAAUACAUA	366	318			
GGAUUCAACUCGGCCGCCACUGGUGAUCCUAAUGUACAUGAGGAUCACCCAUGUACAUGAGAAUAUAGGACCGGGAGAUAAGUUA			29	24.2	
GGAAAAGAAAGAAAAGAAAUCCCUCCCUCCCGAGGACCGGUACGGCCGCCACUCGCCCUCCCUCCCACAUGAGGAUCACCCAUGU	23.5	23.4			
GGAUAGGACACGGCCGCCACUGCCUAGGAUACUAGAAACAUUUCCUCACAUGAGGAUCACCCAUGUAGGACCGGGUGUCCUAUCG	134	267			
AGCACUGUGGCGGCCGCCACUACAUAUAGGGUGGUCAGGCCCAUAAUACAUGAGGAUCACCCAUGUAGGACCGGGCCUCAGUGCA	15	14.8			
CUACAUUUGUAGAAACCGGUCAACAUUAUUCGAGGACCGGUACGGCCGCCACUCGUAUAUUUUUAUACAUGAGGAUCACCCAUGU			12	11.4	
ACAUUGCGCUCGGCCGCCACUGGCUAUAGAUUUAUAGCAUUAAUGAACAUGAGGAUCACCCAUGUCAGGACCGGGAGCGAACCAU			12.7	14.5	
ACUACGAAGACGGCCGCCACUGAUAUUCGUAGAUCCAUCAAUACAUGAGGAUCACCCAUGUAUAUCAGGACCGGGUCAAGAUGGU	22.6	47.2			
AUCGUACCUGAUGAUACCAGCAAUUGCUCGUGACAUGAGGAUCACCCAUGUGACCAGUGAUGCCCUUGGCAGCAUGGUCGGUGCA					apparent Kd ([2]; no ligand): 97.1 nM; apparent Kd ([2]; ligand present: theophylline): 13.3 nM
UCGUAUGCGGCGGCCGCCACUCGCGGAUAACGAGAGCUUAACAUGAGGAUCACCCAUGUGUCAUGGAGGACCGGGCCCAUUCACA			29.2	31.4	
